Source: PubChem BioAssay (several laboratories)
HKDC1 inhibitor – HKDC1 hexokinase inhibitors, primary screen, biochemical, fluorescence, uHTS. Q2TB90. recombinant HKDC1, G6PDH/diaphorase resazurin coupled fluorescence. inhibition, % at 20 µM. hit rate 0.16% among 340,000. AID 493160, 2011;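 active = inhibition above about 35% when tested at 20 µM, limit read from the data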;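 note: plate controls were DMSO wells with enzyme for no effect and DMSO wells lacking enzyme for full effect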
Target sequence (Q2TB90 whole entry, looked up): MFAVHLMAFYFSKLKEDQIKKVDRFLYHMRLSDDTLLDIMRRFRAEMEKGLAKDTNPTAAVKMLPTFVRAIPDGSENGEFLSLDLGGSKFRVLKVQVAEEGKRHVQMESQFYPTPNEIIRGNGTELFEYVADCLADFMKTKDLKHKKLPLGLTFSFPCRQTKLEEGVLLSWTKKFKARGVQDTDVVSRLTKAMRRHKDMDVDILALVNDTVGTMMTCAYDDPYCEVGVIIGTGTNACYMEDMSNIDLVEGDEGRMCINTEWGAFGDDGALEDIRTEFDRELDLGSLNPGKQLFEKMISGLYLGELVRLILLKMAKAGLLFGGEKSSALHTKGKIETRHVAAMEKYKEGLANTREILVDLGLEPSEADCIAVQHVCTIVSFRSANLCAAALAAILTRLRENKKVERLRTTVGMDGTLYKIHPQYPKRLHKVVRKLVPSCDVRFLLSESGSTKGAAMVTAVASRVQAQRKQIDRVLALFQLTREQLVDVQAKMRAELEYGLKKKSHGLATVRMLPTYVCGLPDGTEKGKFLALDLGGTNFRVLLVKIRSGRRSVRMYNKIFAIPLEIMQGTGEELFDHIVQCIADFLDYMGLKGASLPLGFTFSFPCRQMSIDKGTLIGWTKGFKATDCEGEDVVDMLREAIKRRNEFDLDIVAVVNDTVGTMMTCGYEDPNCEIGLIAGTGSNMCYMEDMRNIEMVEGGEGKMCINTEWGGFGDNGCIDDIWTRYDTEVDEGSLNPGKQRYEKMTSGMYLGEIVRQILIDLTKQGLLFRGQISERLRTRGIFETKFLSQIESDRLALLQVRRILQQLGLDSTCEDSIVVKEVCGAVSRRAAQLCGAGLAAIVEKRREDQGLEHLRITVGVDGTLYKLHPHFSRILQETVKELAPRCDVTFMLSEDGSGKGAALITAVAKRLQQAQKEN
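test system = in-house recombinant HK5 (HKDC1) enzyme | amount = HKDC1 at 5 µg/mL | control set = DMSO-enzyme wells negative, buffer-substituted wells positive | compound = one dose of 20 µM, 1% DMSO | schedule = reaction time 90 min, room temperature, protected from light | technique = resorufin fluorescence at 613 nm | reagent = glucose with 1 mM ATP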
Redox H2O2 prof – compounds producing H2O2 with reducing agent – biochemical, NIH compound library profiling, artefact control for MLSCN library redox annotation, primary screen | DTT-dependent redox cycling H2O2, phenol red/HRP absorbance; 100% = 100 µM peroxide control, 0% = buffer | activation, % at 10 µM | hit rate 0.03% among 200,000;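 active = activation of at least 50% relative to the plate's high and low controls in the primary single-dose screen; inactive = activation below 50%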;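 note: compound incubated with DTT at 0.8 mM final as the reducing agent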
UBC9 SUMO inh – inhibitors of in vitro SUMOylation cascade, primary screen, biochemical, HTRF, uHTS. SUMO-conjugating enzyme UBC9 (Homo sapiens), P63279. HTRF SUMOylation assay, SAE1/SAE2 + UBC9. inhibition, % at 35 µM. hit rate 0.36% among 290,000; in the data active = inhibition above about 50%, passing the limit was not always enough
Apaf1 inhib – inhibitors of human Apaf-1 apoptosome, primary screen, biochemical, DEVD-Rh110 fluorescence, uHTS; Apoptotic protease-activating factor 1 (Homo sapiens), O14727; reconstituted apoptosome caspase-3 activity; inhibition, % at 20 µM; hit rate 0.71% among 330,000; AID 489030, 2010; active = inhibition of at least 40% at 20 µM;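 note: plate controls were DMSO wells for no effect and DEVD-CHO caspase inhibitor wells for full effect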
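Material: biochemical Apaf-1 apoptosome reconstitution. Medium: Hepes buffer, pH 7.5. Also added: cytochrome c activation, bis-DEVD rhodamine 110 substrate. Timing: 30 min compound preincubation, 50 min activation, room temperature. Measured by: rhodamine 110 fluorescence at Ex 480/Em 540 nm.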
GSTO1 inh – inhibitors of recombinant GSTO1, primary screen, counter-screen for RBBP9 inhibitor project, biochemical, fluorescence polarization; Glutathione S-transferase omega-1 (Homo sapiens), P78417; activity-based probe fluorescence polarization; inhibition, % at 5.96 µM; hit rate 1.1% among 300,000;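 active = inhibition above the campaign mean inhibition plus 3 SD, cut at about 35% in these data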;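 note: 0% = GSTO1-1 with DMSO and 100% = wells lacking GSTO1-1 enzyme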
Apaf-1 inh conf – Apaf-1 inhibitors, single-dose retest, confirmation, biochemical, fluorescence, DEVD-Rh110, 20 µM | shares compounds with Apaf1 inhib | AID 504614, 2011 | hit rate 25% among 1,800 | reconstituted apoptosome, caspase-3 DEVD-Rh110 fluorescence | inhibition, % at 20 µM;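 active = mean inhibition of at least 40% at 20 µM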;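 note: plate controls were DMSO wells for no effect and DEVD-CHO caspase inhibitor control wells for full effect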
Rh110 quench – Rh110 fluorescence interference by putative Apaf-1 inhibitors, confirmation, artefact control for Apaf-1 inhibitor project, biochemical, 20 µM; 1,800 tested, under 10 active; activation (fluorescence interference), % at 20 µM; shares compounds with Apaf1 inhib; quenched caspase reaction; AID 504615, 2011;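 active = signal rise of 40% or more at 20 µM, treated as a fluorescence artifact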
Fluor interf inh – fluorescence interference of Apaf-1 inhibitor hits, dose response, artefact control for Apaf-1 inhibitor project; shares compounds with Apaf1 inhib; fluorescence interference counterscreen, Apaf-1 assay format; IC50, µM; 460 tested, under 10 active; AID 588538, 2011; call rule not given here
* marks the source's active call; other numbers are inactive results; x = no result shown; ! = repeats disagree. An excerpt weighted towards active compounds, which were near 1.4% of everything screened.

SMILES	HKDC1 inhibitor	Redox H2O2 prof	UBC9 SUMO inh	Apaf1 inhib	GSTO1 inh	Apaf-1 inh conf	Rh110 quench	others
C#CCOCCOCCOCCNc1nc(N2CCN(C(=O)CCCCCCCCCCNC(=O)Cn3cc(C[C@@H](C)O)nn3)CC2)nc(N2CCN(C(=O)CCCCCCCCCCNC(=O)[C@H](CO)n3cc(CCCSC)nn3)CC2)n1	-3	x	x	37	-45	x	x
Cc1ccc(N(CC(=O)N/N=C/c2ccc(OC3CSC3)cc2)S(=O)(=O)c2ccccc2)c(C)c1	17	1	-2	63*	-3	18	0
CC(C)N1CC=C2C(C#N)=C(N)C(C#N)(C#N)C(c3ccccc3)C2C1 (configuration not stated)	12	-4	24	x	9	x	x
COc1cccc(O)c1CN1CCC(C(=O)Nc2ccc(Oc3cccnc3)cc2)CC1	1	x	-1	16	0	x	x
Cc1ccc(S(=O)(=O)N2CCN(C(=O)COC(=O)c3ccc([N+](=O)[O-])o3)CC2)c(C)c1	3	x	x	59*	x	22	8
CN1C(=O)c2cccc3c(S(=O)(=O)NCc4ccco4)ccc1c23	18	1	65	55*	1	16	3
CC(=O)NC(CC(=O)NNC(=O)c1cccs1)c1ccccc1 (configuration not stated)	-5	x	x	3	11	x	x
Cc1ccc(NS(=O)(=O)c2ccc(Br)cc2)nc1	-5	0	9	15	8	x	x
COc1ccc(C2C(C(=O)c3ccco3)=C(O)C(=O)N2CCCn2ccnc2)c(OC)c1 (configuration not stated)	0	x	31	57*	24	4	-16
CCN1CCCC1CNC(=O)c1cc2c(-c3ccc(Cl)cc3)nn(C)c2s1 (configuration not stated)	10	-1	27	49*	-6	11	13
COc1ccc(OC)c(NC(=O)CSc2nc(N3CCOCC3)nc(N3CCOCC3)n2)c1	-5	x	5	3	2	x	x
CC(C)=CCC/C(C)=C/CNC(=O)C[C@H]1C[C@H](C(=O)N2CCOCC2)[C@@]2(C)c3[nH]c4ccc(Cl)cc4c3CCN2C1=O	1	x	x	42*	x	27	10
CCc1ccc(NC2=CC(=O)C(=O)c3ccccc32)cc1	23	x	x	92*	x	86*	6	Fluor interf inh=>100
COc1ccc(-c2nc(-c3ccccn3)ncc2S(C)(=O)=O)cc1	-15	1	15	10	-2	x	x
CCN(C(=O)CSc1nnc(CNc2cccc(OC)c2)n1C1CCCCC1)C1CCS(=O)(=O)C1 (configuration not stated)	7	x	-2	15	-3	x	x
CN(C)c1ccc(C(C(=O)NCc2ccccc2)N(Cc2cccnc2)C(=O)c2snc(C(N)=O)c2N)cc1 (configuration not stated)	7	x	4	8	x	x	x
COc1cc(C=O)ccc1OC(=O)c1cccnc1	-4	x	-2	7	4	x	x
Cc1ccc(NC2=C/C(=N/S(=O)(=O)c3cccs3)c3ccccc3C2=O)cc1	7	-1	6	92*	65*	95*	7	Fluor interf inh=>100
Cc1cc(C)c2sc(N(CCCN(C)C)C(=O)c3ccc(S(=O)(=O)N(C)C4CCCCC4)cc3)nc2c1	2	x	x	40*	6	23	8
CC(Oc1ccc(Br)cc1)C(=O)NCC(C)(C)N1CCOCC1 (configuration not stated)	0	x	x	47*	0	34	-1
NC(=O)C1CCN(C2=C(NS(=O)(=O)c3ccc(Br)cc3)C(=O)c3ccccc3C2=O)CC1	19	x	19	66*	35*	48*	14	Fluor interf inh=>100
Cc1ccc(CNS(=O)(=O)c2c(C)[nH]c(=O)[nH]c2=O)cc1	0	x	12	2	x	x	x
CCOC(=O)c1c(C)[nH]c(C(=O)COC(=O)c2ccco2)c1C	5	x	x	-5	x	x	x
CCOc1cccc2sc(N(CCCN(C)C)C(=O)c3ccc(S(=O)(=O)N4CCc5ccccc5C4)cc3)nc12	-4	x	17	62*	4	21	2
CC1CN(C(=O)c2cccc(S(=O)(=O)NCc3ccccc3)c2)CC(C)O1 (configuration not stated)	-8	x	x	54*	x	35	3
SMILES	HKDC1 inhibitor	Redox H2O2 prof	UBC9 SUMO inh	Apaf1 inhib	GSTO1 inh	Apaf-1 inh conf	Rh110 quench	others
CCn1c(=O)c2c(nc3n2CCCN3c2cccc(C)c2)n(C)c1=O	-4	x	5	-16	1	x	x
COc1cccc(CN(C)C(=O)c2cc(S(=O)(=O)N3CCCCCC3)ccc2OC)c1	-2	x	x	51*	x	38	4
CCC12CCCN3CCc4c(n(c5ccccc45)C(O)(C(=O)OC)C1)C32 (configuration not stated)	6	x	32	41*	-1	18	0
Clc1ccc(C=NN2CCCCCC2)cc1Cl	1	x	x	x	x	x	x
Oc1ccc(CCC2CCCCN2Cc2nc(C3CC3)no2)cc1 (configuration not stated)	-8	-1	11	1	12	x	x
COc1ccc(-c2cc(=O)[nH][nH]2)cc1	0	0	82	17	24	x	x
O=C(CCNC(=O)c1ccc(Cl)cc1)NCCCN1CCOCC1	-7	x	x	48*	x	36	-3
O=C1Cc2ccccc2C(=O)N1Cc1ccccc1	5	4	33	52*	5	76*	8	Fluor interf inh=>100
COc1ccc(-c2cc(=O)n(CCC#N)[nH]2)cc1	5	0	35	94*	36*	7	-6
O=C1c2ccccc2-c2nnc(-c3ccccc3)cc21	7	1	5	71*	19	18	7
CN(C)CCNC(=O)/C(=C/c1ccc(-c2cccc([N+](=O)[O-])c2)o1)NC(=O)c1ccccc1	-5	1	-13	5	4	x	x
CCN(CC)CCCNc1ccc(-c2nnc(-c3ccc(OCC(C)C)cc3)o2)cn1	2	x	27	41*	-20	32	9
COc1ccccc1C(=O)NCCNC(=O)c1ccc(C)nc1	3	x	0	-4	-4	x	x
O=C1C(NS(=O)(=O)c2cccs2)=C(N2CCN(Cc3ccccc3)CC2)C(=O)c2ccccc21	7	x	19	51*	29	37	12
COC(=O)CCC(=O)OC1(C)C(=O)C=C2C=C(C3CC3)N(C(CO)CO)C=C2C1=O (configuration not stated)	17	x	2	33	23	x	x
O=C(Cc1ccc(Br)cc1)OCC(=O)N1CCCCCC1	-4	x	x	8	x	x	x
CCN1CCN(Cc2ccc(NC(=O)c3ccc(C)c(NC(=O)c4csc(-c5ccncc5)n4)c3)cc2C(F)(F)F)CC1	6	x	13	59*	-9	28	1
CCCCOc1ccc(C(=O)NCC(=O)NCC(c2cccs2)N2CCOCC2)cc1 (configuration not stated)	0	x	x	41*	x	42*	13	Fluor interf inh=>100
